Most compounds without a hit are left out; they make up all but 2.7% or so of the library.
PREPL inh: human PREPL enzyme inhibition. inhibition, % at 5.96 µM. recombinant PREPL, fluorescence polarization activity-based probe. Q4J6C6. 0.68% of 320,000 active; in the data active = inhibition above about 43%;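 note: 0% = enzyme with DMSO and 100% = wells lacking enzyme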
MC4R antag cAMP: blocks human MC4R cAMP signaling | P32245 | MC4R-expressing cells, MTII-stimulated cAMP, LANCE TR-FRET | inhibition, % at 6.5 µM | 0.48% of 360,000 active | AID 540295;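 active = inhibition above its plate's cutoff, the mean of tested wells on that plate plus 3 SD, cut at about 29% in these data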;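 note: 0% = Melanotan II alone and 100% = Melanotan II plus saturating MCL0020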
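Assay system: U2OS cells stably expressing human melanocortin 4 receptor (MC4R) / Dosing: 6.5 µM / Timing: compound 30 min, challenge 1 h, detection 1 h / Measured by: Eu-cAMP/anti-cAMP TR-FRET, emission 671 nm / Replicates: singlicate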
Hep lipid drop: hepatic lipid droplet formation modulation; 0.4% of 240,000 active; AID 1656; inhibition, % at 6.5 µM; AML12 mouse hepatocytes, oleate lipid droplets, BODIPY imaging;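 active = lipid droplet intensity inhibited by at least 50%, with more than 500 cells counted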
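Test system: AML12 mouse liver cells; schedule: overnight exposure; technique: high-content imaging of BODIPY-stained droplets and DAPI nuclei; read-out: % inhibition of corrected integrated BODIPY droplet signal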
NTR1 agonist: activates human neurotensin receptor 1 | NTR1-U2OS beta-arrestin-GFP spot imaging, agonist mode | 0.17% of 330,000 active | activation, % at 20 µM | P30989;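 active = activation at or above 40% of the spot to cytoplasm intensity ratio, with at least 20 cells analyzed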;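 note: 0% = DMSO without peptide and 100% = 100 nM NTR1 peptide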
HTR2A ag: mouse HTR2A agonism via beta-arrestin recruitment; P35363; CHO-K1 mHTR2A beta-arrestin complementation, luminescence; percent of 30 µM serotonin response; activation, % at 7.6 µM; 0.66% of 360,000 active; AID 624169;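 active = activation above a run cutoff, the mean activation of all tested compounds plus 3 SD, cut at about 14% in these data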;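 note: 0% = plate median of compound wells and 100% = 30 µM serotonin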
MC4R barr agon: agonists of human melanocortin 4 receptor (MC4R) beta-arrestin | activation, % at 8.9 µM | AID 540308 | P32245 | 0.98% of 360,000 active | U2OS MC4R beta-arrestin complementation, luminescence; percent of melanotan II response, DMSO zero;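 active = activation above a per-plate cutoff, the mean activation of sample wells on that plate plus 3 SD, cut at about 8% in these data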
MC4R barr conf: human MC4R beta-arrestin agonism confirmation; activation, % at 8.9 µM; shares compounds with MC4R barr agon; AID 602192; 31% of 2,400 active; U2OS MC4R beta-arrestin recruitment, luminescence; scaled DMSO 0%, Melanotan II 100%;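 active = mean activation across replicates above the hit cutoff set in the earlier primary screen, cut at about 8% in these data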
MOR-DOR barr ag: counter-screen for MC4R agonists: agonists of mu-delta opioid heterodimer | activation, % at 9.2 µM | U2OS PathHunter beta-arrestin, beta-gal luminescence; percent of deltorphin B response, DMSO zero | AID 602194 | 5.8% of 2,400 active | shares compounds with MC4R barr agon;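 active = mean activation across replicates exceeds the hit threshold derived in the earlier primary screen, cut at about 18% in these data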;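 note: 100% = deltorphin B at 0.9 µM final and 0% = DMSO alone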
Target sequence (P35372 whole entry, looked up): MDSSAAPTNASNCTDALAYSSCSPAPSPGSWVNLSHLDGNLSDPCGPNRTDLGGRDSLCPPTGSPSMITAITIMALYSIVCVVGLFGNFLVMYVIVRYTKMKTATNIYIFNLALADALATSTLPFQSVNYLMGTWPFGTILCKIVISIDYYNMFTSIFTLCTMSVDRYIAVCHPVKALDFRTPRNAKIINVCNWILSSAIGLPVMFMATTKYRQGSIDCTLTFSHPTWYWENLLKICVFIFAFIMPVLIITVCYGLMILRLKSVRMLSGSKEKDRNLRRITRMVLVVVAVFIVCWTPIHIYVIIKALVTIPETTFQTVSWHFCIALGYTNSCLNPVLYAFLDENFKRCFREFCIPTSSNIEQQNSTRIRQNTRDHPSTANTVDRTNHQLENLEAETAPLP
Target sequence (P41143 whole entry, looked up): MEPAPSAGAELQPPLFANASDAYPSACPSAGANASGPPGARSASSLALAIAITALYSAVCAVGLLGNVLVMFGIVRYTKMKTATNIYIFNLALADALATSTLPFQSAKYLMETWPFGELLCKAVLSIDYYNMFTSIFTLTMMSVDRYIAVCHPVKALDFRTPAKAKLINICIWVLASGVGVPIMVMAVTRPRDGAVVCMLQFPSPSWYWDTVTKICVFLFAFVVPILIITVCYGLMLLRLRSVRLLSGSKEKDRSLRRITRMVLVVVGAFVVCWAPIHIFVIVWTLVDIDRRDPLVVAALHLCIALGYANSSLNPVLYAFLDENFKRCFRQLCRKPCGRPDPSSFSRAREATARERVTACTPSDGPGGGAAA
Starred values were filed as active, the others as inactive.

Results for COc1cccc(/C=C2\SC(=S)N(CCC(=O)NCCc3ccc(O)cc3)C2=O)c1 ?
PREPL inh: 2.5; MC4R antag cAMP: 14.6; Hep lipid drop: 2.8; NTR1 agonist: 12.3; HTR2A ag: -1.4; MC4R barr agon: 35.2*; MC4R barr conf: -2.6; MOR-DOR barr ag: 2.8

How did COc1cccc(NC(=O)Cc2ccccc2)c1 do in these assays?
PREPL inh: 10.3; MC4R antag cAMP: -1.1; NTR1 agonist: -2.0; HTR2A ag: -3.6; MC4R barr agon: -0.8

Results for OC1(c2cccc(C(F)(F)F)c2)CCN(c2ncnc3c2[nH]c2ccc(F)cc23)CC1 ?
MC4R antag cAMP: 21.5; Hep lipid drop: -0.8; HTR2A ag: 0.5; MC4R barr agon: 9.8*; MC4R barr conf: 1.4; MOR-DOR barr ag: 6.3

What do the screens show for `CCCCn1c(SCC(=O)NCc2ccco2)nc2ccccc2c1=O`?
PREPL inh: -14.3; MC4R antag cAMP: 8.4; Hep lipid drop: -6.1; NTR1 agonist: -0.4; HTR2A ag: 2.8; MC4R barr agon: -3.6

Results for COc1ccc(Cl)cc1NC(=O)CN(C)C(=O)CN1C(=O)NC2(CCCC2)C1=O ?
PREPL inh: 7.0; MC4R antag cAMP: 2.8; NTR1 agonist: -0.4; HTR2A ag: -0.4; MC4R barr agon: 0.7

What do the screens show for `Cc1cc(OCc2cc(C(=O)NC3CCC3)no2)cc(C)c1Cl`?
PREPL inh: 0.7; MC4R antag cAMP: 2.8; Hep lipid drop: -7.3; NTR1 agonist: 2.5; HTR2A ag: 4.1; MC4R barr agon: 10.8*; MC4R barr conf: 0.5; MOR-DOR barr ag: 3.8

What do the screens show for `CC1(c2nnc(-c3ccc(Cl)cc3)o2)CC(c2cccnc2)=NO1` (stereo unspecified)?
PREPL inh: 3.1; MC4R antag cAMP: 2.8; NTR1 agonist: 0.8; HTR2A ag: 2.8; MC4R barr agon: 0.1

How did O=C(CCC(=O)NCCO)NCCO do in these assays?
PREPL inh: 2.8; MC4R antag cAMP: 2.2; Hep lipid drop: 13.2; NTR1 agonist: 1.8; HTR2A ag: 5.8; MC4R barr agon: -1.2

What do the screens show for `CC(=O)Nc1cc(-c2ccc(N(C)C)cc2)cn2c(-c3ccc(F)cc3)cnc12`?
MC4R antag cAMP: -8.0; HTR2A ag: -7.6; MC4R barr agon: 122.6*; MC4R barr conf: 69.7*; MOR-DOR barr ag: 3.3

Results for COc1cc(Cl)c(C)cc1NC(=O)c1ccccc1NC(=O)CN1CCN(C(C)=O)CC1 ?
MC4R antag cAMP: -4.9; HTR2A ag: 0.4; MC4R barr agon: -0.3

How did Nc1nc(CCl)nc(Nc2cccc3ccccc23)n1 do in these assays?
PREPL inh: 10.4; MC4R antag cAMP: 6.9; Hep lipid drop: 15.8; NTR1 agonist: 6.1; HTR2A ag: 1.0; MC4R barr agon: 25.8*; MC4R barr conf: 18.7*; MOR-DOR barr ag: 43.0*

How did CC(C)N1CCN(CCCc2ccccc2)CC1CCO (stereo unspecified) do in these assays?
PREPL inh: 6.1; MC4R antag cAMP: 1.6; Hep lipid drop: -2.2; NTR1 agonist: -0.7; HTR2A ag: -4.6; MC4R barr agon: 0.1

What do the screens show for `O=C(/C(=N/N=C/c1ccc(O)c(O)c1)c1ccccc1)c1ccccc1`?
PREPL inh: 7.1; MC4R antag cAMP: 17.0; Hep lipid drop: -0.7; NTR1 agonist: 5.6; HTR2A ag: -1.8; MC4R barr agon: 10.1*; MC4R barr conf: 2.9; MOR-DOR barr ag: 11.4

Results for O=C(CCCCCn1c(=S)[nH]c2ccc(N3CCOCC3)cc2c1=O)NCc1ccc(Cl)cc1 ?
PREPL inh: 21.6; MC4R antag cAMP: 13.4; Hep lipid drop: 2.6; NTR1 agonist: 12.9; HTR2A ag: 1.0; MC4R barr agon: 10.4*; MC4R barr conf: 1.9; MOR-DOR barr ag: 2.7

What do the screens show for `Cc1cc(NC(=O)CSc2nc3sc4c(c3c(=O)n2C)CCCC4)no1`?
PREPL inh: 9.9; MC4R antag cAMP: 10.8; NTR1 agonist: -1.1; HTR2A ag: 1.9; MC4R barr agon: 0.9

How did CC(=O)COc1cc2c(-c3cc4ccccc4o3)cc(=O)oc2cc1C do in these assays?
PREPL inh: 0.6; MC4R antag cAMP: -9.2; Hep lipid drop: 14.3; NTR1 agonist: 13.8; HTR2A ag: 7.4; MC4R barr agon: 25.5*; MC4R barr conf: 1.0; MOR-DOR barr ag: 0.6

What do the screens show for `CCN1C(=O)[C@@H]2[C@H](C1=O)[C@@H]1C(=O)Nc3ccccc3C(=O)N1[C@@H]2c1ccc(OC)cc1`?
PREPL inh: 3.2; MC4R antag cAMP: 20.1; NTR1 agonist: 1.3; HTR2A ag: 13.3; MC4R barr agon: 0.3

How did CCOC(=O)N1CCN(c2ncnc3c2[nH]c2ccc(OC)cc23)CC1 do in these assays?
PREPL inh: 18.6; MC4R antag cAMP: -4.2; NTR1 agonist: 1.3; HTR2A ag: 11.6; MC4R barr agon: 2.4

How did O=C(CCCCCn1c(SCC(=O)c2ccccc2)nc2ccccc2c1=O)NCc1ccco1 do in these assays?
PREPL inh: 0.0; MC4R antag cAMP: 11.0; NTR1 agonist: 6.9; HTR2A ag: -8.0; MC4R barr agon: 27.8*; MC4R barr conf: 6.4; MOR-DOR barr ag: 12.9

Results for COc1ccc(C)cc1S(=O)(=O)Nc1ccc(F)cc1 ?
PREPL inh: -0.9; MC4R antag cAMP: 4.8; Hep lipid drop: -19.3; NTR1 agonist: -0.2; HTR2A ag: -0.9; MC4R barr agon: -3.0

What do the screens show for `Cc1cc(C)c2cc(C(=O)N3CCN(c4ncccc4C(F)(F)F)CC3)[nH]c2c1`?
PREPL inh: 2.1; MC4R antag cAMP: 5.8; Hep lipid drop: -8.9; NTR1 agonist: 6.1; HTR2A ag: -1.4; MC4R barr agon: 12.2*; MC4R barr conf: 0.9; MOR-DOR barr ag: 4.2

What do the screens show for `CCOc1ccc(NC(=O)CC2SC(=O)N(c3ccccc3)C2=O)cc1` (stereo unspecified)?
PREPL inh: 7.6; MC4R antag cAMP: 12.3; Hep lipid drop: 2.0; NTR1 agonist: 2.6; HTR2A ag: -2.7; MC4R barr agon: -4.3

Source: PubChem (several laboratories)
